Assay results reported in ChEMBL document CHEMBL2390866, “Novel pyrimidoazepine analogs as serotonin 5-HT(2A) and 5-HT(2C) receptor ligands for the treatment of obesity” (Eur J Med Chem, 2013).

What was measured:
[1] = AUClast in Sprague-Dawley rat at 10 mg/kg, iv; assay type: ADME, organism-based; set-up: time 0 - last, dose 10 mg/kg, route intravenous; conditions: plasma
[2] = Displacement of [3H]-YM-09151-2 from cloned dopamine D4.2 receptor (unknown origin) expressed in Sf9 cells after 60 mins; set-up: species or system Homo sapiens
Outline: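 Sf9 membranes with cloned D4.2 receptor incubated with 0.2 nM [3H]YM-09151-2 for 60 min at 27 °C in 50 mM Tris-HCl pH 7.4, 5 mM MgCl2, 5 mM EDTA, 5 mM KCl, 1.5 mM CaCl2. Clozapine defined nonspecific binding. Filtered on glass-fiber filters presoaked in 0.3% PEI.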

Homo sapiens [3] = species on record: Homo sapiens; assay: Selectivity ratio of IC50 for human recombinant 5HT-2B receptor to IC50 for human recombinant 5HT-2A receptor
Mus musculus [4] = assay: Antiobesity activity in B6.V/J ob/ob mouse assessed as inhibition of food intake at 50 mg/kg, ip measured up to 12 hrs relative to vehicle-treated control; assay type: functional; conditions: route intraperitoneal
Outline: (§1)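 Male mice were acclimated 1 week at 23 ± 3 °C and 50 ± 20% humidity, then fasted 24 h. They were dosed once intraperitoneally with vehicle or compound: 50 mg/kg in C57BL/6, or 12.5, 25 or 50 mg/kg in B6.V-Lep^ob/J. Food intake was measured at 2, 6 and 12 h versus vehicle control.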

Mus musculus [5] = assay: Antiobesity activity in B6.V/J ob/ob mouse assessed as change in liver weight at 50 mg/kg, po bid measured after 14 days (reference value: 3.396 +/- 0.162 g); assay type: functional
Mus musculus [6] = assay: Antiobesity activity in C57BL/6 mouse assessed as inhibition of body weight gain at 50 mg/kg, po qd measured after 14 days relative to vehicle-treated control; assay type: functional; conditions: C57BL/6, 336 h
Mus musculus [7] = assay: Antiobesity activity in B6.V/J ob/ob mouse assessed as inhibition of food intake at 25 mg/kg, ip measured up to 12 hrs relative to vehicle-treated control; assay type: functional; conditions: route intraperitoneal; outline: as §1
[8] = Ratio of drug level from brain to plasma in Sprague-Dawley rat at 10 mg/kg, po measured at 2 hrs; assay type: ADME, organism-based; set-up: dose 10 mg/kg, route oral; conditions: read-out: BPR
Outline: (§2)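 Rats fasted 12 h, then dosed orally by gavage or by bolus tail-vein injection at 2 ml/kg. Compound given as a 5 mg/ml solution in N-methyl-2-pyrrolidone/Tween 80/water (1:2:7). Samples taken at various times (n = 5) and stored at −70 °C. Plasma deproteinized with acetonitrile containing carbamazepine internal standard, then quantified by LC-MS/MS.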

Mus musculus [9] = assay: Antiobesity activity in B6.V/J ob/ob mouse assessed as inhibition of body weight gain at 25 mg/kg, po bid measured after 14 days relative to vehicle-treated control; assay type: functional; conditions: 336 h
Mus musculus [10] = assay: Antiobesity activity in B6.V/J ob/ob mouse assessed as inhibition of food intake at 12.5 mg/kg, ip measured up to 6 hrs relative to vehicle-treated control; assay type: functional; conditions: route intraperitoneal; outline: as §1
[11] = AUClast in Sprague-Dawley rat at 10 mg/kg, po; assay type: ADME, organism-based; set-up: time 0 - last, dose 10 mg/kg, route oral; conditions: plasma
Mus musculus [12] = assay: Antiobesity activity in B6.V/J ob/ob mouse assessed as change in lung weight at 50 mg/kg, po bid measured after 14 days (reference value: 0.143 +/- 0.013 g); assay type: functional
Mus musculus [13] = assay: Antiobesity activity in B6.V/J ob/ob mouse assessed as change in lung weight at 25 mg/kg, po bid measured after 14 days (reference value: 0.143 +/- 0.013 g); assay type: functional
Mus musculus [14] = assay: Antiobesity activity in B6.V/J ob/ob mouse assessed as change in heart weight at 5 mg/kg, po bid measured after 14 days (reference value: 0.150 +/- 0.003 g); assay type: functional
[15] = Apparent volume of distribution at steady state in Sprague-Dawley rat at 10 mg/kg, iv; assay type: ADME, organism-based; set-up: dose 10 mg/kg, route intravenous; conditions: in vivo, read-out: Vdss(app); outline: as §2
Mus musculus [16] = assay: Antiobesity activity in B6.V/J ob/ob mouse assessed as inhibition of food intake at 12.5 mg/kg, ip measured up to 2 hrs relative to vehicle-treated control; assay type: functional; conditions: route intraperitoneal; outline: as §1
Mus musculus [17] = assay: Antiobesity activity in B6.V/J ob/ob mouse assessed as change in heart weight at 25 mg/kg, po bid measured after 14 days (reference value: 0.150 +/- 0.003 g); assay type: functional
Mus musculus [18] = assay: Antiobesity activity in B6.V/J ob/ob mouse assessed as inhibition of food intake at 25 mg/kg, ip measured up to 6 hrs relative to vehicle-treated control; assay type: functional; conditions: route intraperitoneal; outline: as §1
Mus musculus [19] = assay: Antiobesity activity in B6.V/J ob/ob mouse assessed as change in thymus weight at 5 mg/kg, po bid measured after 14 days (reference value: 0.029 +/- 0.006 g); assay type: functional
Mus musculus [20] = assay: Antiobesity activity in B6.V/J ob/ob mouse assessed as change in gonadal adipose tissue weight at 50 mg/kg, po bid measured after 14 days (reference value: 3.599 +/- 0.155 g); assay type: functional
Mus musculus [21] = assay: Antiobesity activity in B6.V/J ob/ob mouse assessed as change in thymus weight at 50 mg/kg, po bid measured after 14 days (reference value: 0.029 +/- 0.006 g); assay type: functional
[22] = target: 5-hydroxytryptamine receptor 2A (Homo sapiens, UniProt P28223); assay: Displacement of [3H]-ketanserin from human recombinant 5HT-2A receptor expressed in CHOK1 cell membranes after 60 mins; set-up: species or system CHO-K1
Outline: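 Buffer was 50 mM Tris-HCl pH 7.4 with 5 mM CaCl2 and 0.1% ascorbic acid. Test compound added at a range of concentrations.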

[23] = Plasma concentration in Sprague-Dawley rat at 10 mg/kg, iv measured at 2 hrs; assay type: ADME, organism-based; set-up: dose 10 mg/kg, route intravenous; outline: as §2
[24] = Terminal half life in Sprague-Dawley rat at 10 mg/kg, po; assay type: ADME, organism-based; set-up: dose 10 mg/kg, route oral; conditions: in vivo, read-out: beta t1/2; outline: as §2
Homo sapiens [25] = species on record: Homo sapiens; assay: Selectivity ratio of IC50 for human recombinant 5HT-2B receptor to IC50 for human recombinant 5HT-2C receptor
[26] = Oral bioavailability in Sprague-Dawley rat at 10 mg/kg; assay type: ADME, organism-based; conditions: in vivo; outline: as §2
Mus musculus [27] = assay: Antiobesity activity in B6.V/J ob/ob mouse assessed as inhibition of food intake at 50 mg/kg, ip measured up to 2 hrs relative to vehicle-treated control; assay type: functional; conditions: route intraperitoneal; outline: as §1
Mus musculus [28] = assay: Antiobesity activity in B6.V/J ob/ob mouse assessed as change in gonadal adipose tissue weight at 5 mg/kg, po bid measured after 14 days (reference value: 3.599 +/- 0.155 g); assay type: functional
Mus musculus [29] = assay: Antiobesity activity in B6.V/J ob/ob mouse assessed as change in lung weight at 5 mg/kg, po bid measured after 14 days (reference value: 0.143 +/- 0.013 g); assay type: functional
[30] = Drug uptake in Sprague-Dawley rat brain at 10 mg/kg, po measured at 2 hrs; assay type: ADME, organism-based; set-up: dose 10 mg/kg, route oral; conditions: read-out: Drug uptake; outline: as §2

Sequence of 5-hydroxytryptamine receptor 2A (P28223 whole entry): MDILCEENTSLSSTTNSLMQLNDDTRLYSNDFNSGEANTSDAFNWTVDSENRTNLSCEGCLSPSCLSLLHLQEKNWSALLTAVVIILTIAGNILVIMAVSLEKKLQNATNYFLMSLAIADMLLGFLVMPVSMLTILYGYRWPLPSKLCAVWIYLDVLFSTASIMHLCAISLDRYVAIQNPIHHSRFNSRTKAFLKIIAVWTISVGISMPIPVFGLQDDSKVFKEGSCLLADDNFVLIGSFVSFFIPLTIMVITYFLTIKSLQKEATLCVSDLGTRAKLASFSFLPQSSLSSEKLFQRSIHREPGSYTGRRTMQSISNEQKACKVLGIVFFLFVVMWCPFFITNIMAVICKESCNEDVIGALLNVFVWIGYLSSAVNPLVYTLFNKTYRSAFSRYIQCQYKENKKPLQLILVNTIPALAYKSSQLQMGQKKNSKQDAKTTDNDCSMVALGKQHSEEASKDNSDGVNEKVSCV

Cl.Clc1cccc(Nc2nc(Cc3ccccc3)nc3c2CCNCC3)c1
AUC(0-t) [1]: 1730 ng·h/mL | IC50 [2]: 900 nM | Ratio IC50 (Homo sapiens [3]): 4.2 | inhibition in vivo at 50 mg/kg (Mus musculus [4]): 93.3% | Activity (Mus musculus [5]): 3.87 g | inhibition in vivo at 50 mg/kg (Mus musculus [6]): 18.8% | inhibition in vivo at 25 mg/kg (Mus musculus [7]): 77.8% | Kp at 2 h [8]: 0.66 | inhibition in vivo at 25 mg/kg (Mus musculus [9]): 32.7% | inhibition in vivo at 12.5 mg/kg (Mus musculus [10]): 71% | AUC(0-t) [11]: 375 ng·h/mL | Activity (Mus musculus [12]): 0.14 g | Activity (Mus musculus [13]): 0.154 g | Activity (Mus musculus [14]): 0.163 g | Vd [15]: 17 L/kg | inhibition in vivo at 12.5 mg/kg (Mus musculus [16]): 98.6% | Activity (Mus musculus [17]): 0.143 g | inhibition in vivo at 25 mg/kg (Mus musculus [18]): 90.2% | Activity (Mus musculus [19]): 0.033 g | Activity (Mus musculus [20]): 3.475 g | Activity (Mus musculus [21]): 0.04 g | IC50 [22]: 3 nM | concentration at 2 h [23]: 190 ng/mL | half-life [24]: 12.7 h | Ratio IC50 (Homo sapiens [25]): 8.1 | bioavailability [26]: 55.1% | inhibition in vivo at 50 mg/kg (Mus musculus [27]): 99.8% | Activity (Mus musculus [28]): 3.776 g | Activity (Mus musculus [29]): 0.124 g | concentration at 2 h [30]: 29.2 ng/mL
